Reference: publication PMC9516696 (RSC Advances, 2022)
“Also recorded” adds a separate entry of the source.

Columns and labels:
[1] = tested on: HEK293T cell line (human embryonic kidney); assay: MTT cytotoxicity assay, HEK293T; format: cell-based; details: 24 h
In short: (§1)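 Cells (1 × 10^4 per well in 0.2 mL medium) were exposed to test compounds, pre-dissolved in DMSO, at 0.01–1 mM for 24 h. Compounds were then washed out with three PBS washes, and MTT was read at once. Five replicates per concentration, each repeated at least three times; IC50 given as mean + SD. MCF7, A549 and HaCaT were grown in DMEM with 10% FBS and 1% streptomycin/penicillin. DU-145 and HEK293T were grown in MEM with 10% FBS. All cultures were kept at 37 °C, 5% CO2.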

[2] = tested on: HaCat (human keratinocyte); assay: MTT cytotoxicity assay, HaCat; format: cell-based; details: 24 h
In short: as §1

[3] = tested on: MCF7 cell line (human breast adenocarcinoma); assay: MTT cytotoxicity assay, MCF7; format: cell-based
In short: as §1

[4] = tested on: DU-145 cell line (human prostate carcinoma); assay: MTT cytotoxicity assay, DU-145; format: cell-based
In short: as §1

[5] = tested on: A549 cell line (human lung adenocarcinoma); assay: MTT cytotoxicity assay, A549; format: cell-based
In short: as §1

DU-145 cells [6] = assay: ROS generation, H2DCF-DA assay; format: cell-based, human; details: DU-145, 24, 48 and 72 h, c = 1 μM
In short: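 DU-145 prostate carcinoma cells grown in MEM with 10% FBS at 37 °C, 5% CO2, seeded in 96-well plates. Cells were exposed continuously to test compound (copper complexes or free ligands), then loaded with the H2DCF-DA probe. ROS was read by fluorescence, with work done in darkness. Signal was related to an untreated negative control and an extra-H2O2 positive control.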

DU-145 cells [7] = assay: Mitochondrial membrane potential, JC-10 assay; format: cell-based, human; details: DU-145, compounds at IC50, 24 h, JC-10 emission ratio 570 nm/530 nm
In short: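 DU-145 cells were seeded at 1 × 10^4 per 0.2 mL. After 24 h the medium was replaced with test compound solutions, gentamicin (0.5 mg mL−1, positive control) or ciprofloxacin (10 μg mL−1, negative control), then incubated 24 h at 37 °C, 5% CO2. Cells were PBS-washed twice and loaded with JC-10 for 1 h. Emission read at λex 540/λem 570 nm and λex 485/λem 530 nm; red/green ratio reported as mean + SD.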

[8] = tested on: HEK293T and HaCat normal cell lines; assay: Cytotoxicity toward normal cell lines, stated in words; format: cell-based, human
In short: as §1

[9] = Stability in DMSO solution by FT-IR; format: physicochemical; details: 2% solution in DMSO, 0-96 h, qualitative
In short: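 ATR FT-IR of 2% solutions of the complexes in DMSO, one drop on the diamond plate, recorded at 1, 24, 48, 72 and 96 h. Settings: 2 cm−1 resolution, 128 scans, 4000–400 and 600–100 cm−1, room temperature. Solution spectra were compared with the solid-state spectra; qualitative only.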

Stability in DMSO/H2O = format: physicochemical
In short: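 UV-Vis spectra of the complexes in DMSO/H2O (9:1, v/v) at room temperature, recorded right after dissolving and at 48 and 96 h. Full range recorded at 10−6 M; d–d bands recorded at 10−4 M.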

[10] = HEK293T, non-cancerous cell line, MTT
[11] = HaCat, non-cancerous cell line, MTT
[12] = MCF7, cancer cell line, 24 h, MTT
[13] = DU145, cancer cell line, 24 h, MTT
[14] = A549, cancer cell line, 24 h, MTT

Molecule | IC50 [1, 10] [µM] | IC50 [2, 11] [µM] | IC50 [3, 12] [µM] | IC50 [4, 13] [µM] | IC50 [5, 14] [µM] | IC50 ([1]; Homo sapiens, HEK-293T) [µM] | IC50 ([2]; Homo sapiens, HaCaT) [µM] | IC50 ([3]; Homo sapiens, MCF7, 24 h) [µM] | IC50 ([4]; Homo sapiens, DU-145, 24 h) [µM] | IC50 ([5]; Homo sapiens, A549, 24 h) [µM] | ROS generation compared to negative control (order) (DU-145 cells [6]) | Reduction of mitochondrial membrane potential (DU-145 cells [7]) | Activity toward DU-145 cancer cells [4] | Toxicity towards normal (healthy) cells [8] | Stability in DMSO solution [9] | Stability in DMSO/H2O solution (Stability in DMSO/H2O; DMSO/H2O 9:1 v/v, room temperature, 0 min, 48 h and 96 h, UV-Vis) | Structure after dissolving in biological medium (Stability in DMSO/H2O; biological medium, confirmed by UV-Vis and FT-IR)
N.N.[Cl][Pt][Cl] [Cisplatin, cisplatin, reference compound] | 21 ± 1.8 | 13.3 ± 1.1 | 50.9 ± 2.6 | 98.3 ± 1.3 | 57 ± 1.3 |  |  |  |  |  |  |  |  |  |  |  | 
OCCc1ccccn1 [2-Pyridineethanol, 2-pyridineethanol] |  |  |  |  |  | > 1000 | > 1000 | > 1000 | > 1000 | > 1000 | complex 1 > complex 3 > 2-pyridineethanol > 2-ethylpyridyne | most significantly reduced |  |  |  |  | 
trans-[CuCl2(etpy)2] [Complex 1] | > 1000 | > 1000 | > 1000 | > 1000 | > 1000 |  |  |  |  |  | complex 1 > complex 3 > 2-pyridineethanol > 2-ethylpyridyne | least effect | inactive | did not exhibit toxicity; also recorded: nontoxic |  |  | 
[Cu4OCl6(etpy)4] [Complex 2] | > 1000 | > 1000 | > 1000 | > 1000 | > 1000 |  |  |  |  |  |  |  | inactive |  | turns into complex 1 | turns into complex 1 | adopts the same structure as compound 1
OCc1ccccn1 [2-Pyridinemethanol, 2-pyridinemethanol] |  |  |  |  |  | > 1000 | > 1000 | > 1000 | > 1000 | > 1000 |  |  |  |  |  |  | 
CCc1ccccn1 [2-Ethylpyridine, 2-ethylpyridine] |  |  |  |  |  | > 1000 | > 1000 | > 1000 | > 1000 | > 1000 | complex 1 > complex 3 > 2-pyridineethanol > 2-ethylpyridyne | most significantly reduced |  |  |  |  | 
